# Results as given in ChEMBL document CHEMBL4334458, “Design, synthesis and antibacterial evaluation of novel 15-membered 11a-azahomoclarithromycin derivatives with the 1, 2, 3-triazole side chain” (Eur J Med Chem, 2019).
# Columns and labels:
# Type in all cases: functional
# Staphylococcus aureus [1] = experiment: Antibacterial activity against erythromycin-susceptible Staphylococcus aureus ATCC 25923 incubated for 24 hrs by broth dilution method; settings: ATCC 25923, 24 h
# Outline: (§1)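 CLSI broth microdilution in cation-adjusted Mueller-Hinton broth. Twofold dilutions spanned 0.25–128 or 0.5–256 µg/mL, with CAM and AZM as controls. Log-phase bacteria were added and incubated 24 h at 37 °C. MIC was read by turbidity as the concentration of the last clear well.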
# Staphylococcus aureus [2] = experiment: Antibacterial activity against methicillin-resistant Staphylococcus aureus ATCC 43300 incubated for 24 hrs by broth dilution method; settings: ATCC 43300, 24 h
# Staphylococcus aureus [3] = experiment: Antibacterial activity against penicillin-resistant Staphylococcus aureus ATCC 31007 incubated for 24 hrs by broth dilution method; settings: ATCC 31007, 24 h
# Pseudomonas aeruginosa = experiment: Antibacterial activity against penicillin-susceptible Pseudomonas aeruginosa ATCC 27853 incubated for 24 hrs by broth dilution method; settings: ATCC 27853, 24 h; outline: as §1
# Bacillus subtilis = experiment: Antibacterial activity against penicillin-susceptible Bacillus subtilis ATCC 9372 incubated for 24 hrs by broth dilution method; settings: ATCC 9372, 24 h; outline: as §1
# Streptococcus pyogenes [4] = experiment: Antibacterial activity against erythromycin-resistant Streptococcus pyogenes 2 clinical isolate incubated for 24 hrs by broth dilution method
# Streptococcus pneumoniae [5] = experiment: Antibacterial activity against erythromycin-resistant Streptococcus pneumoniae B1 expressing the ermB incubated for 24 hrs by broth dilution method
# Streptococcus pyogenes [6] = experiment: Antibacterial activity against erythromycin-susceptible Streptococcus pyogenes 1 clinical isolate incubated for 24 hrs by broth dilution method; outline: as §1
# Escherichia coli = experiment: Antibacterial activity against penicillin-susceptible Escherichia coli ATCC 25922 incubated for 24 hrs by broth dilution method; settings: ATCC 25922, 24 h; outline: as §1
# Streptococcus pneumoniae [7] = experiment: Antibacterial activity against erythromycin-resistant Streptococcus pneumoniae AB11 expressing the ermB and mefA incubated for 24 hrs by broth dilution method
Structure (SMILES),MIC (Staphylococcus aureus [1]) [µg/mL],MIC (Staphylococcus aureus [2]) [µg/mL],MIC (Staphylococcus aureus [3]) [µg/mL],MIC (Pseudomonas aeruginosa) [µg/mL],MIC (Bacillus subtilis) [µg/mL],MIC (Streptococcus pyogenes [4]) [µg/mL],MIC (Streptococcus pneumoniae [5]) [µg/mL],MIC (Streptococcus pyogenes [6]) [µg/mL],MIC (Escherichia coli) [µg/mL],MIC (Streptococcus pneumoniae [7]) [µg/mL]
COc1ccc(-n2cc(COC[C@H]3CN(C)C[C@@H](C)[C@@H](O)[C@H](C)C[C@@](C)(OC)[C@H](O[C@@H]4O[C@H](C)C[C@H](N(C)C)[C@H]4O)[C@@H](C)[C@H](O[C@H]4C[C@@](C)(OC)[C@@H](O)[C@H](C)O4)[C@@H](C)C(=O)O3)nn2)cc1,1,> 256,> 256,16,0.5,128,> 256,0.25,64,64
CO[C@]1(C)C[C@@H](C)[C@H](O)[C@H](C)CN(C)[C@@H](Cn2cc(-c3ccc(F)cc3)nn2)COC(=O)[C@H](C)[C@@H](O[C@H]2C[C@@](C)(OC)[C@@H](O)[C@H](C)O2)[C@H](C)[C@H]1O[C@@H]1O[C@H](C)C[C@H](N(C)C)[C@H]1O,64,128,128,> 128,32,128,256,16,> 128,128
CO[C@]1(C)C[C@@H](C)[C@H](O)[C@H](C)CN(C)[C@H](Cn2cc(-c3ccccc3)nn2)COC(=O)[C@H](C)[C@@H](O[C@H]2C[C@@](C)(OC)[C@@H](O)[C@H](C)O2)[C@H](C)[C@H]1O[C@@H]1O[C@H](C)C[C@H](N(C)C)[C@H]1O,8,256,128,64,16,128,256,8,64,256
CO[C@]1(C)C[C@@H](C)[C@H](O)[C@H](C)CN(C)C[C@H](COCc2cn(-c3ccc(C)cc3)nn2)OC(=O)[C@H](C)[C@@H](O[C@H]2C[C@@](C)(OC)[C@@H](O)[C@H](C)O2)[C@H](C)[C@H]1O[C@@H]1O[C@H](C)C[C@H](N(C)C)[C@H]1O,0.5,256,256,16,≤ 0.25,64,256,1,64,64
CO[C@]1(C)C[C@@H](C)[C@H](O)[C@H](C)CN(C)[C@H](Cn2cc(-c3ccccn3)nn2)COC(=O)[C@H](C)[C@@H](O[C@H]2C[C@@](C)(OC)[C@@H](O)[C@H](C)O2)[C@H](C)[C@H]1O[C@@H]1O[C@H](C)C[C@H](N(C)C)[C@H]1O,16,256,256,64,32,256,256,4,64,128
CO[C@]1(C)C[C@@H](C)[C@H](O)[C@H](C)CN(C)C[C@@H](COCc2cn(-c3ccc(SC)cc3)nn2)OC(=O)[C@H](C)[C@@H](O[C@H]2C[C@@](C)(OC)[C@@H](O)[C@H](C)O2)[C@H](C)[C@H]1O[C@@H]1O[C@H](C)C[C@H](N(C)C)[C@H]1O,4,64,128,128,2,32,64,4,128,32
COc1ccc(-c2cn(C[C@H]3COC(=O)[C@H](C)[C@@H](O[C@H]4C[C@@](C)(OC)[C@@H](O)[C@H](C)O4)[C@H](C)[C@@H](O[C@@H]4O[C@H](C)C[C@H](N(C)C)[C@H]4O)[C@](C)(OC)C[C@@H](C)[C@H](O)[C@H](C)CN3C)nn2)cc1,64,256,256,> 128,32,256,256,4,> 128,64
CO[C@]1(C)C[C@@H](C)[C@H](O)[C@H](C)CN(C)[C@H](Cn2cc(-c3ccc(F)cc3)nn2)COC(=O)[C@H](C)[C@@H](O[C@H]2C[C@@](C)(OC)[C@@H](O)[C@H](C)O2)[C@H](C)[C@H]1O[C@@H]1O[C@H](C)C[C@H](N(C)C)[C@H]1O,16,256,128,128,16,128,128,16,> 128,128
COc1ccc(-n2cc(COC[C@@H]3CN(C)C[C@@H](C)[C@@H](O)[C@H](C)C[C@@](C)(OC)[C@H](O[C@@H]4O[C@H](C)C[C@H](N(C)C)[C@H]4O)[C@@H](C)[C@H](O[C@H]4C[C@@](C)(OC)[C@@H](O)[C@H](C)O4)[C@@H](C)C(=O)O3)nn2)cc1,8,256,256,128,2,128,256,4,128,128
CO[C@]1(C)C[C@@H](C)[C@H](O)[C@H](C)CN(C)C[C@@H](COCc2cn(-c3ccccn3)nn2)OC(=O)[C@H](C)[C@@H](O[C@H]2C[C@@](C)(OC)[C@@H](O)[C@H](C)O2)[C@H](C)[C@H]1O[C@@H]1O[C@H](C)C[C@H](N(C)C)[C@H]1O,2,> 256,> 256,128,0.5,128,> 256,2,128,128
CO[C@]1(C)C[C@@H](C)[C@H](O)[C@H](C)CN(C)C[C@H](Cn2cc(-c3ccccc3)nn2)OC(=O)[C@H](C)[C@@H](O[C@H]2C[C@@](C)(OC)[C@@H](O)[C@H](C)O2)[C@H](C)[C@H]1O[C@@H]1O[C@H](C)C[C@H](N(C)C)[C@H]1O,1,256,256,64,1,128,256,0.12,32,128
CO[C@]1(C)C[C@@H](C)[C@H](O)[C@H](C)CN(C)[C@@H](Cn2cc(-c3ccccn3)nn2)COC(=O)[C@H](C)[C@@H](O[C@H]2C[C@@](C)(OC)[C@@H](O)[C@H](C)O2)[C@H](C)[C@H]1O[C@@H]1O[C@H](C)C[C@H](N(C)C)[C@H]1O,64,> 256,> 256,> 128,32,256,> 256,16,> 128,256
CO[C@]1(C)C[C@@H](C)[C@H](O)[C@H](C)CN(C)C[C@@H](Cn2cc(-c3ccccc3)nn2)OC(=O)[C@H](C)[C@@H](O[C@H]2C[C@@](C)(OC)[C@@H](O)[C@H](C)O2)[C@H](C)[C@H]1O[C@@H]1O[C@H](C)C[C@H](N(C)C)[C@H]1O,0.5,256,128,64,1,64,64,0.5,64,64
COc1ccc(-c2cn(C[C@@H]3COC(=O)[C@H](C)[C@@H](O[C@H]4C[C@@](C)(OC)[C@@H](O)[C@H](C)O4)[C@H](C)[C@@H](O[C@@H]4O[C@H](C)C[C@H](N(C)C)[C@H]4O)[C@](C)(OC)C[C@@H](C)[C@H](O)[C@H](C)CN3C)nn2)cc1,64,128,32,> 128,32,128,128,4,> 128,128
CO[C@]1(C)C[C@@H](C)[C@H](O)[C@H](C)CN(C)C[C@H](Cn2cc(-c3ccccn3)nn2)OC(=O)[C@H](C)[C@@H](O[C@H]2C[C@@](C)(OC)[C@@H](O)[C@H](C)O2)[C@H](C)[C@H]1O[C@@H]1O[C@H](C)C[C@H](N(C)C)[C@H]1O,4,> 256,> 256,64,2,128,> 256,1,128,256
CO[C@]1(C)C[C@@H](C)[C@H](O)[C@H](C)CN(C)C[C@@H](COCc2cn(-c3ccc(C)cc3)nn2)OC(=O)[C@H](C)[C@@H](O[C@H]2C[C@@](C)(OC)[C@@H](O)[C@H](C)O2)[C@H](C)[C@H]1O[C@@H]1O[C@H](C)C[C@H](N(C)C)[C@H]1O,4,128,256,128,2,32,128,4,128,64
CC[C@H]1OC(=O)[C@H](C)[C@@H](O[C@H]2C[C@@](C)(OC)[C@@H](O)[C@H](C)O2)[C@H](C)[C@@H](O[C@@H]2O[C@H](C)C[C@H](N(C)C)[C@H]2O)[C@](C)(O)C[C@@H](C)CN(C)[C@H](C)[C@@H](O)[C@]1(C)O [AZITHROMYCIN],≤ 0.25,> 256,> 256,16,≤ 0.25,256,> 256,≤ 0.03,64,256
